The species entered for assay [1] is Rattus norvegicus. The experiment in a line: Selectivity ratio of Ki for sigma 1 receptor in rat cortical membranes to Ki for rat VAChT. It counts as cell membranes. The conditions noted are these: Membrane.
The target in assay [2] is T1, Vesicular acetylcholine transporter (Rattus norvegicus, UniProt Q62666).
T1 sequence (Q62666 whole entry): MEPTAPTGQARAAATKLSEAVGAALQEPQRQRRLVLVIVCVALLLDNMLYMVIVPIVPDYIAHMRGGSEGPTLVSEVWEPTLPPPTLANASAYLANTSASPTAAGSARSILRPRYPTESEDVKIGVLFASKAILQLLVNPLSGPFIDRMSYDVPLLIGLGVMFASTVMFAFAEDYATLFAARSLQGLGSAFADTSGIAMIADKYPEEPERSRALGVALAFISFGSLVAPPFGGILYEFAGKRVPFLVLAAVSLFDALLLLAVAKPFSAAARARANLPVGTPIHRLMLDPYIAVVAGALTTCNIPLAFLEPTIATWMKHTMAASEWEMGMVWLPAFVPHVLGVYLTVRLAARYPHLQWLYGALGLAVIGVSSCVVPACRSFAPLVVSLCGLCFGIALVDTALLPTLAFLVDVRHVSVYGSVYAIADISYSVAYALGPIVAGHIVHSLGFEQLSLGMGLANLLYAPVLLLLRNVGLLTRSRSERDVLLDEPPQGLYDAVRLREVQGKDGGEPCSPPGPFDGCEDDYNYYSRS
The assay is described as follows: Displacement of (-)-[3H]vesamicol from rat VAChT expressed in rat PC12 cells after 60 mins. It counts as cell-based, PC-12. The method in brief: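 Displacement of (−)-[3H]vesamicol was run on homogenates of PC12 cells stably transfected with rat VAChT. (−)-Vesamicol in excess defined non-specific binding, and bound ligand was collected by filtration on a cell harvester. Triplicates, at least three times; IC50 by computational non-linear regression.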

Assay [3] deals with Sigma non-opioid intracellular receptor 1 (Rattus norvegicus, UniProt Q9R0C9). The assay is described as follows: Displacement of (-)-[3H]pentazocine from sigma 1 receptor in rat cortical membranes after 120 mins. It counts as cell membranes, Membrane. The method in brief:
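Radioligand displacement on rat cortical membrane homogenates with (−)-[3H]pentazocine (1070 GBq/mmol), in 50 mM TRIS–HCl pH 7.4 at room temperature. Each assay was run in triplicate at least three times, and IC50 was estimated by non-linear regression.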

Assay [4] in a line: Displacement of (-)-[3H]DTG from sigma 2 receptor in rat liver membranes after 120 mins. It counts as cell membranes, Membrane.

Data on 7 compounds can be found in ChEMBL document CHEMBL1268949, “3D QSAR study, synthesis, and in vitro evaluation of (+)-5-FBVM as potential PET radioligand for the vesicular acetylcholine transporter (VAChT)” (Bioorg Med Chem, 2010).

Chain of Sigma non-opioid intracellular receptor 1 (Q9R0C9 whole entry): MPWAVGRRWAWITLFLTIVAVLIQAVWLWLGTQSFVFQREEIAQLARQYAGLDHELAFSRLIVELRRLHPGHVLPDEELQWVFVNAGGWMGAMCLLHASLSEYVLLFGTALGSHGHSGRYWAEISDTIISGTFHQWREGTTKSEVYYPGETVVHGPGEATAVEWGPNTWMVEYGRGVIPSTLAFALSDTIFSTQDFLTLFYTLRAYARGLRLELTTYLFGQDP

Consider `Nc1cccc2c1CC(N1CCC(c3ccccc3)CC1)C(O)C2` (racemic), for which the Ratio Ki in assay [1] was determined as 16. In addition, the Ki (usually a measure of affinity in units of concentration, obtained from inhibition or displacement) came to 40.6 nM in assay [2] and 652 nM in assay [3].
As to `O[C@@H]1Cc2cccc(OCCF)c2C[C@H]1N1CCC(c2ccccc2)CC1`, in assay [1], the Ratio Ki was determined as 10.7. Further, the inhibition constant (Ki) in assay [2] is 19.6 nM; in assay [3], 209 nM.
For the compound `O[C@@H]1Cc2cccc(F)c2C[C@H]1N1CCC(c2ccccc2)CC1`, in assay [1], the Ratio Ki is 0.97. For the same compound, the Ki in assay [2] amounted to 3.68 nM; in assay [4], 252 nM; in assay [3], 3.57 nM.
`OC1Cc2cccc(F)c2CC1N1CCC(c2ccccc2)CC1` (racemic): the Ratio Ki in assay [1] came out at 1.21. The inhibition constant (Ki) worked out at 10.9 nM in assay [2], 229 nM in assay [4] and 13.2 nM in assay [3].
`O[C@H]1Cc2cccc(OCCF)c2C[C@@H]1N1CCC(c2ccccc2)CC1`: the Ratio Ki in assay [1] turned out to be 4.7. The results for the Ki in assay [2] and in assay [3] were 56.9 nM and 269 nM, respectively.
For the compound `O[C@@H]1Cc2cccc(I)c2C[C@H]1N1CCC(c2ccccc2)CC1` (racemic), in assay [1], the Ratio Ki was determined as 17. For the same compound, the inhibition constant Ki is 15.8 nM in assay [2] and 266 nM in assay [3].
On to `O[C@H]1Cc2cccc(F)c2C[C@@H]1N1CCC(c2ccccc2)CC1`, for which, in assay [1], the Ratio Ki was determined as 5.48. Also, the Ki stood at 6.95 nM in assay [2], 526 nM in assay [4] and 38.1 nM in assay [3].
